Data taken from ChEMBL document CHEMBL1146655, “Novel thrombin inhibitors incorporating weakly basic heterobicyclic P1-arginine mimetics: optimization via modification of P1 and P3 moieties” (Bioorg Med Chem Lett, 2004).

How the values were obtained:
[1] = Dissociation constant was evaluated; type: physicochemical
[2] = molecular target: Coagulation factor X (Homo sapiens, UniProt P00742); test: In vitro inhibition of Coagulation factor Xa.
Procedure, shortened: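 Amidolytic assay with a chromogenic substrate for factor Xa. Ki was derived by the Cheng–Prusoff relation from IC50 values, or from velocity equations with and without inhibitor using the substrate Km.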

[3] = Concentration required to double the activated partial thromboplastin time in human plasma; type: functional
[4] = Concentration required to double the thrombin time in human plasma; type: functional
[5] = Concentration required to double the prothrombin time in human plasma; type: functional
[6] = Selectivity for inhibition of thrombin over trypsin.
Procedure, shortened: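 Ratio Ki(trypsin)/Ki(thrombin). Both Ki values came from chromogenic-substrate amidolytic assays, each derived by Cheng–Prusoff from IC50 or from velocity equations with and without inhibitor using the relevant Km.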

[7] = molecular target: Prothrombin (Homo sapiens, UniProt P00734); test: In vitro inhibition of human thrombin.
[8] = molecular target: T1, Serine protease 1 (Bos taurus, UniProt P00760); test: In vitro inhibition of bovine trypsin.
T1 sequence (P00760 whole entry): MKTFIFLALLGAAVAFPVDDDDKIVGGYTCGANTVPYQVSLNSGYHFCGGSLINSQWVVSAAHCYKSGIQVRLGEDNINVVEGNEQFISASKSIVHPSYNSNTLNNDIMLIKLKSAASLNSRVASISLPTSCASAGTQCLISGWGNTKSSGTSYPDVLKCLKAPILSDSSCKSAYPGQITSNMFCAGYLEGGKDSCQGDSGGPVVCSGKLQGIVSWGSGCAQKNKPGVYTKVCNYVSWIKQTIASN
Procedure, shortened: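 Amidolytic assay of thrombin, trypsin and factor Xa activity with chromogenic substrates. Ki was derived by the Cheng–Prusoff relation from IC50, or from reaction velocity equations with and without inhibitor using the substrate Km. Thrombin-over-trypsin selectivity was taken as the ratio Ki(trypsin)/Ki(thrombin).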

Chain of Coagulation factor X (P00742 41-179 limits assumed): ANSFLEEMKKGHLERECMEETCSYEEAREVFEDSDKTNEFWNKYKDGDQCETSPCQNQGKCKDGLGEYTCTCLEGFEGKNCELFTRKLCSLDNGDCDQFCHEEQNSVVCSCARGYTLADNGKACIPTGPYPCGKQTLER
Chain of Coagulation factor X (P00742 235-488 limits assumed): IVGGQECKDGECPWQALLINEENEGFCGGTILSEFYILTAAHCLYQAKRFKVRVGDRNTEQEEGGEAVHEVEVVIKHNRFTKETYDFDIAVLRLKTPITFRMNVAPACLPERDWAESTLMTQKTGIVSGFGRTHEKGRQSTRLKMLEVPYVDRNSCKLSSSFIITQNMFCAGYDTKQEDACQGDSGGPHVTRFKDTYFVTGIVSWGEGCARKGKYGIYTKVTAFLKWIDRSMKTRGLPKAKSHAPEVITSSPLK

Structure (SMILES)	pKa [1]	Ki [2] [µM]	2x APTT [3] [µM]	TT [4] [µM]	PT [5] [µM]	Selectivity [6]	Ki [7] [µM]	Ki [8] [µM]
Cc1ccc(NS(=O)(=O)Cc2ccc(F)cc2)c(=O)n1CC(=O)NC1CCc2nc(N)sc2C1 (stereo not given)	6.1	> 300	28.7	5.1	57.7	> 8000	0.1	> 800
Cc1ccc(NS(=O)(=O)Cc2ccc(F)cc2)c(=O)n1CC(=O)NC1CCc2c(sc(=N)n2N)C1 (stereo not given)	3.17	131	22.6			201	0.022	8.06
Cc1ccc(NS(=O)(=O)Cc2ccc(F)cc2)c(=O)n1CC(=O)N[C@H]1CCc2nc(N)sc2C1	6.1	176				> 123		> 700
CCCS(=O)(=O)Nc1ccc(C)n(CC(=O)NCC2CCc3nc(N)sc3C2)c1=O (stereo not given)	6.5						3.8	
CCCS(=O)(=O)Nc1ccc(C)n(CC(=O)NC2CCc3nc(N)sc3C2)c1=O (stereo not given)	6.1	200				28	2.3	64.3
Cc1ccc(NS(=O)(=O)Cc2cccc(C(F)(F)F)c2)c(=O)n1CC(=O)NC1CCc2nc(N)sc2C1 (stereo not given)	6.1	81	428	125	435	> 300		> 200
Cc1ccc(NS(=O)(=O)Cc2ccc(F)cc2Cl)c(=O)n1CC(=O)NC1CCc2nc(N)sc2C1 (stereo not given)	6.1	69	94	93.8			0.157	1920
Cc1ccc(NS(=O)(=O)Cc2ccc(F)cc2)c(=O)n1CC(=O)N[C@@H]1CCc2nc(N)sc2C1	6.1	> 500	20.1			> 9090	0.077	> 700
Cc1ccc(NS(=O)(=O)Cc2ccccc2)c(=O)n1CC(=O)N[C@H]1CCc2nc(N)sc2C1	6.1	371				253	1.16	
Cc1ccc(NS(=O)(=O)Cc2ccc(F)cc2)c(=O)n1CC(=O)NCC1CCc2n[nH]cc2C1 (stereo not given)	4	314	15.8	3.9	34	1720	0.149	258
Cc1ccc(NS(=O)(=O)Cc2ccccc2)c(=O)n1CC(=O)N[C@@H]1CCc2nc(N)sc2C1	6.1	225	9.52			3700	0.071	263
Cc1ccc(NS(=O)(=O)Cc2cccc(C(F)(F)F)c2)c(=O)n1CC(=O)NCC1CCc2n[nH]cc2C1 (stereo not given)	4	252	447	36.6	293	757	0.562	425
Cc1ccc(CS(=O)(=O)Nc2ccc(C)n(CC(=O)NC3CCc4nc(N)sc4C3)c2=O)cc1 (stereo not given)	6.1	80	31.3	12	56	2460	0.1	246
Cc1ccc(CS(=O)(=O)Nc2ccc(C)n(CC(=O)NCC3CCc4n[nH]cc4C3)c2=O)cc1 (stereo not given)	4	228	18.8	3.4	26.8	> 2900	0.102	> 300
Cc1ccc(NS(=O)(=O)Cc2ccccc2)c(=O)n1CC(=O)NC1CCc2c(sc(=N)n2N)C1 (stereo not given)	3.17	> 200	2.4			65	0.042	2.71
Cc1ccc(NS(=O)(=O)Cc2ccccc2)c(=O)n1CC(=O)NC1CCc2nc(N)sc2C1 (stereo not given)		92	36.5	6.6	41.4	2170	0.12	
CCCCS(=O)(=O)Nc1ccc(C)n(CC(=O)NC2CCc3nc(N)sc3C2)c1=O (stereo not given)	6.1	179				38	1.34	
Cc1ccc(NS(=O)(=O)Cc2ccc(F)cc2Cl)c(=O)n1CC(=O)NCC1CCc2n[nH]cc2C1 (stereo not given)	4	75	50	10.8	120	> 1910	0.157	> 300
Cc1ccc(NS(=O)(=O)Cc2ccccc2)c(=O)n1CC(=O)NCC1CCc2n[nH]cc2C1 (stereo not given)			20.5	5.2	30.6	> 2940		> 500
